Active and inactive are the calls of the source. The rule behind the calls is not given here.
What was measured:
[1] = Cardiotoxicity in human iPSC derived cardiomyocytes assessed as change in heart rate at 1 nM measured over 2 hrs by multi-electrode array relative to control; assay type: toxicity, cell-based; settings: stem cell-derived cardiomyocyte, 0.001 µM
Outline: (§1)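 Phosphate metabolite of each compound prepared and tested on cultured human induced pluripotent stem cell-derived cardiomyocytes at 1 and 10 nM; beat rate change averaged over three or more replicates per concentration unless noted (some n = 2).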

[2] = Drug metabolism in Lewis rat blood assessed as parent compound concentration at 0.5 mg/kg, po measured at 4 hrs by LC-MS/MS analysis; assay type: ADME, organism-based; settings: Lewis, blood, read-out: Ct
Outline: (§2)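 Lewis rats (n = 2−4) dosed orally at 0.5, 1, 2 or 5 mg/kg; blood parent and phosphate metabolite concentrations and lymphocyte counts taken 4 and 24 h post-dose; phosphate-to-parent ratio from 24 h levels; significance versus vehicle by ANOVA with Dunnett's test.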

[3] = Cardiotoxicity in human iPSC derived cardiomyocytes assessed as change in heart rate at 10 nM measured over 2 hrs by multi-electrode array relative to control; assay type: toxicity, cell-based; settings: stem cell-derived cardiomyocyte, 0.01 µM; outline: as §1
[4] = Reduction in circulating lymphocytes count in Lewis rat at 0.5 mg/kg, po measured at 4 hrs by hematology analyzer based analysis; assay type: ADME, organism-based; parameters: scale not given: the % may be the effect or the level left; settings: in vivo; outline: as §2
[5] = Drug metabolism in Lewis rat blood assessed as parent compound concentration at 0.5 mg/kg, po measured at 24 hrs by LC-MS/MS analysis; assay type: ADME, organism-based; settings: Lewis, blood, read-out: Ct; outline: as §2
[6] = Reduction in circulating lymphocytes count in Lewis rat at 0.5 mg/kg, po measured at 24 hrs by hematology analyzer based analysis; assay type: ADME, organism-based; parameters: scale not given: the % may be the effect or the level left; settings: in vivo; outline: as §2
[7] = tested on: Rattus norvegicus; test: Antiinflammatory activity in complete freund's adjuvant-induced Lewis rat model of arthritis assessed as reduction in paw edema at 0.3 mg/kg, po administered via gavage once daily and measured at day 13 to 20 by plethysmometric method; assay type: functional, organism-based; settings: time 13-20 day
[8] = tested on: Rattus norvegicus; test: Antiinflammatory activity in complete freund's adjuvant-induced Lewis rat model of arthritis assessed as reduction in paw edema administered via oral gavage once daily by plethysmometric method; assay type: functional, organism-based
[9] = tested on: Rattus norvegicus; test: Antiinflammatory activity in complete freund's adjuvant-induced Lewis rat model of arthritis assessed as increase in paw volume at 1 mg/kg, po administered via gavage once daily by plethysmometric method; assay type: functional, organism-based
[10] = tested on: Rattus norvegicus; test: Reduction in circulating lymphocytes count in Lewis rat at 2 mg/kg, po measured at 4 hrs by hematology analyzer based analysis; assay type: functional; parameters: scale not given: the % may be the effect or the level left; settings: 2 mg/kg, 4 h
Outline: (§3)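 Lewis rats (n = 2−4) dosed orally; whole-blood lymphocyte counts taken 4 h and 24 h after dosing and reduction expressed versus vehicle-treated rats. Significance by ANOVA with Dunnett's test (p < 0.05 vs vehicle). Blood levels of parent and phosphate metabolite measured at the same time points in this PK/PD screen.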

[11] = Pulmonary toxicity in Lewis rat assessed as fold elevation of BAL protein content at 10 mg/kg, po by chemistry analyzer based analysis relative to control; assay type: organism-based; settings: in vivo, 2 mg/kg, in the assay text read “2 mg/kg” for “10 mg/kg”
Outline: (§4)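 Lewis rats dosed orally; bronchoalveolar lavage protein measured at study end, expressed as fold over vehicle control.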

[12] = Ratio of drug metabolism in Lewis rat blood assessed as phosphate ester metabolite to parent drug at 2 mg/kg, po measured at 24 hrs by LC-MS/MS analysis; assay type: ADME, organism-based; settings: in vivo; outline: as §2
[13] = Drug concentration in Lewis rat blood assessed as concentration of parent compound at 2 mg/kg, po measured at 4 hrs by LC-MS/MS analysis; assay type: ADME, organism-based; settings: read-out: Ct; for concentration at 4 h: Lewis, blood; for concentration: in vivo, 2 mg/kg, 4 h; outline: as §2
[14] = Drug concentration in Lewis rat blood assessed as concentration of parent compound at 2 mg/kg, po measured at 24 hrs by LC-MS/MS analysis; assay type: ADME, organism-based; settings: in vivo, read-out: Ct; outline: as §2
[15] = Reduction in circulating lymphocytes count in Lewis rat at 2 mg/kg, po measured at 24 hrs by hematology analyzer based analysis; assay type: Functional, organism-based; parameters: scale not given: the % may be the effect or the level left; settings: in vivo; outline: as §3
[16] = Half life in Lewis rat at 2 mg/kg, po measured at 4 to 72 hrs; assay type: ADME, organism-based; settings: in vivo, time 4-72 hrs; for half-life: Lewis
Outline: (§5)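 Half-life estimated from oral-dosing blood PK profiles in Lewis rats sampled at four time points: 4, 24, 48 and 72 h.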

[17] = Pulmonary toxicity in Lewis rat assessed as fold elevation of BAL protein content at 15 mg/kg, po by chemistry analyzer based analysis relative to control; assay type: organism-based; settings: in vivo; outline: as §4
[18] = Pulmonary toxicity in Lewis rat assessed as fold elevation of BAL protein content at 2 mg/kg, po by chemistry analyzer based analysis relative to control; assay type: organism-based; settings: in vivo; outline: as §4
[19] = AUC ratio in orally dosed human blood assessed as phosphate metabolite to parent compound; assay type: ADME, organism-based; settings: po
[20] = Half life in Lewis rat at 1 mg/kg, po measured at 4 to 72 hrs; assay type: ADME, organism-based; settings: in vivo, time 4-72 hrs; outline: as §5
[21] = Drug concentration in Lewis rat blood assessed as concentration of parent compound at 1 mg/kg, po measured at 4 hrs by LC-MS/MS analysis; assay type: ADME, organism-based; settings: Lewis, blood, read-out: Ct; outline: as §2
[22] = AUC ratio in orally dosed Beagle dog blood assessed as phosphate metabolite to parent compound; assay type: ADME, organism-based, Canis lupus familiaris; settings: in vivo, po
Outline: (§6)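 Phosphate-to-parent ratio computed as blood AUC ratio after oral dosing in rats, dogs and monkeys.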

[23] = Pulmonary toxicity in Lewis rat assessed as fold elevation of BAL protein content at 1 mg/kg, po by chemistry analyzer based analysis relative to control; assay type: organism-based; settings: in vivo; outline: as §4
[24] = AUC ratio in orally dosed Sprague-Dawley rat blood assessed as phosphate metabolite to parent compound; assay type: ADME, organism-based; settings: in vivo, po; outline: as §6
[25] = Drug metabolism in Lewis rat blood assessed as phosphate ester metabolite to parent ratio at 1 mg/kg, po measured at 24 hrs by LC-MS/MS analysis; settings: in vivo
[26] = tested on: Rattus norvegicus; test: Reduction in circulating lymphocytes count in Lewis rat at 1 mg/kg, po measured at 4 hrs by hematology analyzer based analysis; assay type: functional; parameters: scale not given: the % may be the effect or the level left; outline: as §2
[27] = Drug metabolism in Lewis rat blood assessed as concentration of parent compound at 1 mg/kg, po measured at 24 hrs by LC-MS/MS analysis; assay type: ADME, organism-based; settings: Lewis, blood, read-out: Ct; outline: as §2
[28] = Reduction in circulating lymphocytes count in Lewis rat at 1 mg/kg, po measured at 24 hrs by hematology analyzer based analysis; assay type: organism-based; parameters: scale not given: the % may be the effect or the level left; settings: in vivo; outline: as §2
[29] = AUC ratio in orally dosed cynomolgus monkey blood assessed as phosphate metabolite to parent compound; assay type: ADME, organism-based, Macaca fascicularis; settings: in vivo, po; outline: as §6

| SMILES | Activity [1] [%] | Activity [3] [%] | Activity [10] [%] | Ratio [12] | concentration at 4 h [13] [nM] | concentration [14] [nM] | Activity [15] [%] | half-life [16] [h] | also measured |
| --- | --- | --- | --- | --- | --- | --- | --- | --- | --- |
| CCCSCCC1CCc2cc([C@H]3CC[C@](N)(CO)C3)ccc2C1 (single isomer, unassigned) | -26 | -61 |  |  |  |  |  |  | concentration at 4 h [2]: 43 nM; Activity [4]: 0%; concentration at 24 h [5]: 20 nM; Activity [6]: 60% |
| COCCCCCC1CCc2cc([C@H]3CC[C@](N)(CO)C3)ccc2C1 (single isomer, unassigned; 24) |  |  |  |  |  |  |  |  | Activity [7]: inactive; Activity [8]: Dose-dependent effect; Activity [9]: inactive |
| COCCCCC1CCc2cc([C@H]3CC[C@](N)(CO)C3)ccc2C1 (stereo in doubt; 13a) |  |  | 78 | 1.4 | 300 | 110 | 87 |  | fold change (FC) [11]: 1.7 |
| COCCCCC1CCc2cc([C@H]3CC[C@](N)(CO)C3)ccc2C1 (stereo in doubt; 13b) | -15 | -29 | 65 | 0.77 |  | 78 | 78 | 16 | fold change (FC) [11]: 2.1; concentration [13]: 271 nM |
| COCCCC1CCc2cc([C@H]3CC[C@](N)(CO)C3)ccc2C1 (stereo in doubt; 22a) |  |  | 76 | 2.8 | 141 | 33 | 74 | 13 | fold change (FC) [17]: 3 |
| COCCCC1CCc2cc([C@H]3CC[C@](N)(CO)C3)ccc2C1 (stereo in doubt; 22b) | -20 | -25 | 62 | 0.9 |  | 86 | 66 |  | fold change (FC) [18]: 1.6; concentration [13]: 215 nM; t1/2 ([16]; 2 mg/kg): 14 h |
| COCCCCCCC1CCc2cc([C@H]3CC[C@](N)(CO)C3)ccc2C1 (stereo in doubt; 25a) | -16 | -32 | 70 | 3.9 | 265 | 69 | 84 | 31 | fold change (FC) [18]: 1.7 |
| CCCCCC[C@@H]1CCc2cc([C@H]3CC[C@](N)(CO)C3)ccc2C1 [BMS-986104] | -2 | -33 |  |  |  |  |  |  | Ratio AUC [19]: 0.1; half-life [20]: > 100 h; concentration at 4 h [21]: 36 nM; Ratio AUC [22]: 2.4; fold change (FC) [23]: 1.1; Ratio AUC [24]: 2.5; Ratio [25]: 1.2; Activity [26]: 23%; concentration at 24 h [27]: 51 nM; Activity [28]: 76%; Ratio AUC [29]: 0.3 |
| CCCCCCCCc1ccc(CCC(N)(CO)CO)cc1 [FINGOLIMOD] |  |  |  |  |  |  |  |  | Ratio AUC [19]: 0.42; Ratio AUC [22]: 3.7; Ratio AUC [24]: 5.6; Ratio AUC [29]: 5.9 |
